Assay results gathered from unrelated publications.
Cell line: A549
Observed: cell growth or viability

SMILES	technique	time	setting	IC50 [µM]
CN(C)C/C=C/C(=O)Nc1cc2c(Nc3ccc(F)c(Cl)c3)ncnc2cc1O[C@H]1CCOC1	MTT	72 h		48.5
Cc1nc(Nc2ccc3c(c2)/C(=C/c2ccccc2C)C(=O)N3)c2ccccc2n1	MTT			18.2
Cc1ncc(CN2CCc3ccccc3C2)c2cc(C(=O)c3ccc4c(c3)OCCO4)oc12	MTT	72 h		28.2
O=C(C=Cc1ccccc1)Nc1cc(-c2ccnc(N3CCC(O)CC3)c2)ccn1	MTT	72 h		0.085
CNC(=O)c1cc(Oc2ccc(NC(=O)Nc3ccc(Cl)c(C(F)(F)F)c3)cc2)ccn1	MTT	72 h		5.58
COc1cc2ncnc(N(C)c3ccc4c(c3)/C(=C/c3cccc(Cl)c3)C(=O)N4C)c2cc1OC	MTT			5.83
[NH2][Pt]([NH2])([Cl])[Cl]	MTT			9.5
Cc1nc(N(Cc2ccccc2)c2ccc3c(c2)/C(=C/c2ccccc2)C(=O)N3Cc2ccccc2)c2ccccc2n1 (mixture of isomers)	MTT			0.64
Cc1ccc2c(-c3cc4c(CN5CCN(Cc6ccccn6)CC5)cnc(C)c4o3)cc(=O)oc2c1	MTT	72 h		43.1
C=C(F)C(=O)N1CCN(c2nc(OC[C@@H]3CCCN3C)nc3c2CCN(c2cccc4cccc(Cl)c24)C3)C[C@@H]1CC#N	ATP luminescence		3D culture	> 1
C[C@H]1Oc2cc(cnc2N)-c2c(nn(C)c2C#N)CN(C)C(=O)c2ccc(F)cc21				> 8.41
Cc1nc(Nc2ccc3c(c2)C(C)(C)C(=O)N3)c2ccccc2n1	MTT			3.21
O=C(O)c1ccc2c(c1)nc(Nc1cccc(Cl)c1)c1ccncc12	resazurin	48 h		11.5
